Results: ChEMBL document CHEMBL1157836, “Dibenzocyclooctadiene lignans from Schisandra wilsoniana and their anti-HIV-1 activities” (J Nat Prod, 2010)
In brackets after ≈: the same amount, converted by molar mass.

How the values were obtained:
[1] = Cytotoxicity against human C8166 cells by MTT assay; assay type: cell-based
How it was run: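 C8166 cells were tested by MTT assay alongside the anti-HIV-1 determination, giving CC50. AZT served as the positive control.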

[2] = system: Human immunodeficiency virus 1; assay: Antiviral activity against HIV1 infected in human C8166 cells assessed as inhibition of virus-induced cytopathic effect; assay type: functional, organism-based; conditions: Human immunodeficiency virus 1, C8166
How it was run: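 HIV-1 cytopathic-effect inhibition assay in C8166 cells, giving EC50. AZT served as the positive control. Cytotoxicity was determined in parallel.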

[3] = Therapeutic index, ratio of CC50 for C8166 cells to EC50 for HIV1; assay type: cell-based; conditions: human, read-out: TI
How it was run: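 TI was calculated as CC50 over EC50. CC50 came from the MTT assay on C8166 cells; EC50 came from HIV-1 cytopathic-effect inhibition in C8166 cells, run in parallel.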

Row | EC50 [2] | SMILES | CC50 [1] | selectivity ratio [3]
1 | 5 µg/mL (≈ 13.4 µM) | COc1cc2c(c(O)c1O)-c1c(cc(OC)c(OC)c1O)C[C@@H](C)[C@@H](C)C2 [MARLIGNAN C] | 65.6 µg/mL (≈ 175 µM) | 13.2
2 | 1.4 µg/mL (≈ 3.46 µM) | COc1c(O)cc2c(c1OC)-c1c(cc(O)c(OC)c1OC)C[C@](C)(O)[C@@H](C)C2 [MARLIGNAN L] | 22.6 µg/mL (≈ 55.9 µM) | 16.4
3 | 2.5 µg/mL (≈ 6.18 µM) | COc1c(O)cc2c(c1OC)-c1c(cc(O)c(OC)c1OC)[C@H](O)[C@@H](C)[C@@H](C)C2 [MARLIGNAN D] | 14.2 µg/mL (≈ 35.1 µM) | 5.7
4 | 1.4 µg/mL (≈ 3.35 µM) | COc1c(O)cc2c(c1OC)-c1c(cc(O)c(OC)c1OC)[C@H](OC)[C@@H](C)[C@@H](C)C2 [MARLIGNAN F] | 21.4 µg/mL (≈ 51.1 µM) | 15.6
5 | 1.6 µg/mL (≈ 3.58 µM) | COc1c(O)cc2c(c1OC)-c1c(cc(O)c(OC)c1OC)[C@H](OC(C)=O)[C@@H](C)[C@@H](C)C2 [MARLIGNAN E] | 13.7 µg/mL (≈ 30.7 µM) | 8.7
6 | 1.9 µg/mL (≈ 4.13 µM) | CCO[C@H]1c2cc(OC)c(OC)c(OC)c2-c2c(cc(OC)c(OC)c2OC)C[C@H](C)[C@@H]1C [MARLIGNAN J] | 17.2 µg/mL (≈ 37.3 µM) | 9.3
7 | 2.6 µg/mL (≈ 6.94 µM) | COc1c(O)cc2c(c1O)-c1c(cc(O)c(OC)c1OC)C[C@@H](C)[C@@H](C)C2 [MARLIGNAN A] | 15.8 µg/mL (≈ 42.2 µM) | 6
8 | 5.1 µg/mL (≈ 13.6 µM) | COc1cc2c(c(O)c1OC)-c1c(cc(O)c(OC)c1O)C[C@@H](C)[C@@H](C)C2 [MARLIGNAN B] | 43.4 µg/mL (≈ 116 µM) | 8.4
9 | 1.9 µg/mL (≈ 4.7 µM) | COc1cc2c(c(OC)c1OC)-c1c(cc(O)c(OC)c1O)C[C@H](C)[C@@](C)(O)C2 [MARLIGNAN K] | 14.8 µg/mL (≈ 36.6 µM) | 7.7
10 | 2.9 µg/mL (≈ 6.11 µM) | COc1cc2c(c(OC)c1OC)-c1c(cc(OC)c(OC)c1OC)[C@H](OC(C)=O)[C@@H](C)[C@@H](C)C2 [MARLIGNAN I] | 13.5 µg/mL (≈ 28.4 µM) | 4.6
11 | 2.6 µg/mL (≈ 6.46 µM) | COc1c(O)cc2c(c1OC)-c1c(cc(O)c(OC)c1OC)C(=O)[C@@H](C)[C@@H](C)C2 [MARLIGNAN H] | 46.5 µg/mL (≈ 116 µM) | 17.6
12 | 2.1 µg/mL (≈ 4.13 µM) | COc1c(O)cc2c(c1OC)-c1c(cc(O)c(OC)c1OC)[C@H](OC(=O)c1ccccc1)[C@@H](C)[C@@H](C)C2 | 14.2 µg/mL (≈ 27.9 µM) | 6.7
